Data on one compound can be found in ChEMBL document CHEMBL1123566, “Synthesis and cardiac electrophysiological activity of 2- and 3-[(substituted phenyl)alkyl]quinuclidines. Structure-activity relationships” (1987).

Experiment [1] is filed under the species Canis familiaris. As to the kind of experiment: In vitro electrophysiological evaluation in canine cardiac ventricular muscle reported as % change for the functional refractory period (FRP) concentration range of 0.1-100 uM. Further details: species or system Canis lupus familiaris, Muscle tissue. The procedure, abridged: (§1)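 Canine right ventricle and papillary muscle strips in oxygenated Tyrode's solution, fitted with stimulating and recording electrodes. The extra-stimulus conduction-interval method was adapted for in vitro use. FRP and CT were read from a conduction-interval curve before and after various compound concentrations, and expressed as percent change from control. Compounds were taken from 10 mM deionized-water stock into Tyrode's. Each strip was used once as its own control.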

The species entered for experiment [2] is Canis familiaris. As to the kind of experiment: In vitro electrophysiological evaluation in canine cardiac Purkinje fibres reported as percent change Vmax concentration range of 1-100 uM; Minimal (<IO%increase or a decrease in CT; Minimal (<IO%increase or a decrease in CT). In kind it is functional. The following applies: Canis lupus familiaris; Purkinje fiber. The procedure, abridged:
(§2)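 Canine cardiac Purkinje fibres, intracellular microelectrode recording, paced at a basic cycle length of 1 s. APD95 and Vmax read simultaneously. Compound: 10 mM stock in deionized water, diluted into Tyrode's solution, tested over the stated concentration range. Each fibre used once as its own control. Result is % change from control, given at 10 µM or as the maximum with its concentration. M = <10% decrease or an increase in Vmax.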

For experiment [3], the species on record is Canis familiaris. As to the kind of experiment: In vitro electrophysiological activity in canine cardiac Purkinje fibres given as maximum % change for action potential duration at 100 uM concentration. The format is functional, Canis lupus familiaris, Purkinje fiber. The procedure, abridged: (§3)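 Canine cardiac Purkinje fibres, intracellular recording at 1 s basic cycle length, over cumulative concentration ranges. Compound 10 mM stock in deionized water diluted into Tyrode's. Each fibre used once as its own control. Value is the maximum % change from control in APD at 95% repolarization, with the concentration where it occurred; both values given if a biphasic response (>20% reversal) occurred.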

For experiment [4], the species on record is Canis familiaris. As to the kind of experiment: In vitro electrophysiological activity in canine cardiac Purkinje fibres given as maximum % change for action potential duration t 100 uM concentration. In kind it is functional, Canis lupus familiaris, Purkinje fiber. The essentials:
as §3

Experiment [5] is filed under the species Canis familiaris. As to the kind of experiment: (§4) In vitro electrophysiological evaluation in canine cardiac Purkinje fibres reported as % change for action potential duration at 0.1-100 uM concentration range. In kind it is functional, Canis lupus familiaris, Purkinje fiber. The essentials:
as §2

Experiment [6] is filed under the species Canis familiaris. As to the kind of experiment: In vitro electrophysiological activity in canine cardiac Purkinje fibres given as maximum % change for action potential duration at 10 uM concentration. The format is functional, Canis lupus familiaris, Purkinje fiber. The procedure, abridged:
as §3

Experiment [7] is filed under the species Canis familiaris. As to the kind of experiment: In vitro electrophysiological evaluation in canine cardiac Purkinje fibres reported as percent change Vmax concentration range of 0.1-100 uM; Minimal (<IO%increase or a decrease in CT). In kind it is functional. The following applies: Canis lupus familiaris; Purkinje fiber. The procedure, abridged:
as §2

For experiment [8], the species on record is Canis familiaris. As to the kind of experiment: In vitro electrophysiological evaluation in canine cardiac Purkinje fibres reported as % change for action potential duration at 1-100 uM concentration range. In kind it is functional, Canis lupus familiaris, Purkinje fiber. The procedure, abridged: as §2
The species named for experiment [9] is Canis familiaris. As to the kind of experiment: In vitro electrophysiological evaluation in canine cardiac Purkinje fibres reported as % change for action potential duration at 0.1-30 uM concentration range. In kind it is functional, Canis lupus familiaris, Purkinje fiber. The procedure, abridged:
as §2

Experiment [10] is filed under the species Canis familiaris. As to the kind of experiment: In vitro electrophysiological evaluation in canine cardiac Purkinje fibres reported as percent change Vmax concentration range of 0.1-30 uM. In kind it is functional. Particulars: Canis lupus familiaris; Purkinje fiber. The essentials: as §2
The species named for experiment [11] is Canis familiaris. As to the kind of experiment: In vitro electrophysiological evaluation in canine cardiac ventricular muscle reported as maximum % change for functional refractory period (FRP) at 0.1-100 uM concentration range. Also noted: species or system Canis lupus familiaris, Muscle tissue.
The species entered for experiment [12] is Canis familiaris. As to the kind of experiment: In vitro electrophysiological evaluation in canine cardiac Purkinje fibres reported as percent change Vmax concentration range of 0.1-100 uM. In kind it is functional. Particulars: Canis lupus familiaris; Purkinje fiber. The essentials:
as §2

The species entered for experiment [13] is Canis familiaris. As to the kind of experiment: In vitro electrophysiological activity in canine cardiac Purkinje fibres given as maximum % change for action potential duration at 95% repolarization at 1 uM concentration. The format is functional, Canis lupus familiaris, Purkinje fiber. The essentials: as §3
Experiment [14] is filed under the species Canis familiaris. As to the kind of experiment: In vitro electrophysiological evaluation in canine cardiac Purkinje fibres reported as maximum percent change Vmax concentration range of 0.1-30 uM. The format is functional. Particulars: Canis lupus familiaris; Purkinje fiber. The essentials:
as §2

Experiment [15] is filed under the species Canis familiaris. As to the kind of experiment: In vitro electrophysiological evaluation in canine cardiac Purkinje fibres reported as maximum percent change Vmax concentration range of 1-100 uM; M = Minimal(<IO%increase or a decrease in CT). In kind it is functional. The following applies: Canis lupus familiaris; Purkinje fiber. The essentials:
as §2

The species entered for experiment [16] is Canis familiaris. As to the kind of experiment: In vitro electrophysiological activity in canine cardiac Purkinje fibres given as maximum % change for action potential duration at 0.1-100 uM concentration. In kind it is functional, Canis lupus familiaris, Purkinje fiber. The procedure, abridged:
as §3

For experiment [17], the species on record is Canis familiaris. The description is as §4. The format is functional, Canis lupus familiaris, Purkinje fiber. The essentials:
as §2
The source holds these as a separate data set.

Experiment [18] is filed under the species Canis familiaris. As to the kind of experiment: In vitro electrophysiological evaluation in canine cardiac ventricular muscle reported as maximum % change for conduction time(CT) at 0.1-100 uM concentration range; Minimal (<IO%increase or a decrease in CT). In kind it is functional, Canis lupus familiaris, Muscle tissue. The procedure, abridged:
as §1

The species entered for experiment [19] is Canis familiaris. As to the kind of experiment: In vitro electrophysiological evaluation in canine cardiac ventricular muscle reported as % change for conduction time(CT) at 0.1-100 uM concentration range; Minimal (<IO%increase or a decrease in CT). In kind it is functional, Canis lupus familiaris, Muscle tissue.

Several values for one entry are separate records, joined by “and”; a condition that tells them apart may be missing. Identical values can stand only once.

Take `Cl.Clc1ccc(CCCC2CC3CCN2CC3)cc1` (centres undefined): the FRP in [1] and in [11] was 25% throughout. Besides, the Vmax is less than 10% in [2]; -13% and < 10% in experiment [7]; -23% in experiment [10]; -10% in [12]; less than 10% in [14]; less than 10% in [15]. Further, the APD95 in experiment [3] was 21%; in [4], -20%; in experiment [5], 21% and 12%; in experiment [6], 30% and 12%; in [8] it was -20%; in experiment [9], 30%. Further, the APD95 in experiment [13] is reported as 40%; in [16] it was 13%; in experiment [17], 2%. The CT in experiment [18] and in experiment [19] was less than 10% each time.
